Experimental data reported in ChEMBL document CHEMBL1165879, “Benzimidazole derivatives related to 2,3-acrylonitriles, benzimidazo[1,2-a]quinolines and fluorenes: synthesis, antitumor evaluation in vitro and crystal structure determination” (Eur J Med Chem, 2010).

Legend:
HeLa = assay: Cytotoxicity against human HeLa cells after 72 hrs by MTT assay; format: functional, cell-based
Method in brief: (§1)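 Cells grown with FBS, 2 mM L-glutamine, penicillin and streptomycin at 37 °C, 5% CO2, humidified. Seeded in 96-well plates on day 0 at densities set by population doubling time. Five 10-fold dilutions (10^-8 to 10^-4 mol/L), freshly prepared, then 72 h exposure, modified NCI DTP method. Three individual experiments. IC50 from dose-response curves by linear regression.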

MIA PaCa-2 = assay: Cytotoxicity against human MIAPaCa2 cells after 72 hrs by MTT assay; format: functional, cell-based; conditions: MIA PaCa-2, 72 h; method in brief: as §1
SW-620 = assay: Cytotoxicity against human SW620 cells after 72 hrs by MTT assay; format: functional, cell-based; conditions: SW-620, 72 h; method in brief: as §1
MCF7 = assay: Cytotoxicity against human MCF7 cells after 72 hrs by MTT assay; format: functional, cell-based; conditions: MCF7, 72 h; method in brief: as §1
NCI-H460 = assay: Cytotoxicity against human H460 cells after 72 hrs by MTT assay; format: functional, cell-based; conditions: NCI-H460, 72 h; method in brief: as §1
Calf thymus DNA [1] = assay: Binding affinity to calf thymus DNA assessed as change in melting temperature at compound/polynucleotide ratio 3 in sodium cacodylate buffer at pH 7; format: nucleic-acid assay; conditions: Bos taurus; in the assay text read “compound/polynucleotide ratio 0.3” for “compound/polynucleotide ratio 3”
Method in brief: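 Thermal melting of ct-DNA, alone and with compound, in sodium cacodylate buffer pH 7.0, I = 0.05 mol dm^-3, DMSO under 1%. Absorbance at 260 nm followed against temperature, heated at 1 °C per minute. Ligand absorbance subtracted and scale normalized. Tm taken as transition midpoint, from the first-derivative maximum or graphically by tangent.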

Calf thymus DNA [2] = assay: Binding affinity to calf thymus DNA assessed as change in melting temperature at compound/polynucleotide ratio 0.3 in sodium cacodylate buffer at pH 7; conditions: Bos taurus

Row | ΔTm (Calf thymus DNA [1]) [°C] | ΔTm (Calf thymus DNA [2]) [°C] | Structure (SMILES) | IC50 (HeLa) [µM] | IC50 (MIA PaCa-2) [µM] | IC50 (SW-620) [µM] | IC50 (MCF7) [µM] | IC50 (NCI-H460) [µM]
1 |  |  | CC(=O)Nc1ccc2cc(C#N)c3nc4ccccc4n3c2c1 | 2 | 2 | 5 | 5 | 90
2 | 4.2 |  | COc1ccc(OC)c2c1cc(C#N)c1nc3ccccc3n12 | 5 | 23 | 6 | 31 | 14
3 |  |  | N#C/C(=C\c1ccc(Br)cc1)c1nc2ccccc2[nH]1 | 9 | 46 | > 50 | 19 | > 50
4 |  |  | N#Cc1cc2ccc(Br)cc2n2c1nc1ccccc12 | 20 | > 50 | 13 | 37 | 37
5 |  | 3 | COc1ccc(OC)c(/C=C(\C#N)c2nc3ccccc3[nH]2)c1 | 1 | 0.8 | 23 | 12 | 27
6 |  |  | CN(C)c1ccc(/C=C(\C#N)c2nc3ccccc3[nH]2)cc1 | > 50 | 26 | > 50 | 4 | > 50
7 | 4.8 |  | Cc1ccc2cc(C#N)c3nc4ccccc4n3c2c1 | > 100 | > 100 | > 100 | 70 | > 100
8 | 2.9 |  | Cc1ccc(/C=C(\C#N)c2nc3ccccc3[nH]2)cc1 | 20 | 32 | 87 | 8 | 81
9 |  |  | N#C/C(=C\c1cccs1)c1nc2ccccc2[nH]1 | 8 | > 50 | 48 | 30 | > 50
10 | 0.4 |  | Cn1cccc1/C=C(\C#N)c1nc2ccccc2[nH]1 | 0.8 | 4 | 30 | 13 | 26
11 | 2.4 |  | Cn1ccc2cc(C#N)c3nc4ccccc4n3c21 | 0.7 | 4 | 25 | 11 | 22
12 |  |  | COc1cccc2c1C(=O)c1c(O)c3c(c(O)c1C2=O)C[C@@](O)(C(=O)CO)C[C@@H]3O[C@H]1C[C@H](N)[C@H](O)[C@H](C)O1 [DOXORUBICIN] |  | 0.01 |  | 0.04 | 
13 |  | 3 | N#C/C(=C\c1ccc(F)cc1)c1nc2ccccc2[nH]1 | 15 | 18 | 59 | 14 | 43
14 | 4.4 |  | N#Cc1cc2ccc(F)cc2n2c1nc1ccccc12 | 29 | 28 | 22 | 50 | 26
15 |  |  | N#C/C(=C\c1ccncc1)c1nc2ccccc2[nH]1 | 21 | 57 | 42 | 9 | 78
16 |  |  | CC(=O)Nc1ccc(/C=C(\C#N)c2nc3ccccc3[nH]2)cc1 | 3 | 48 | > 100 | 4 | > 100
17 |  |  | N#Cc1cc2ccsc2n2c1nc1ccccc12 | 19 | 28 | 16 | 31 | 30
18 |  |  | CCN(CC)c1ccc(/C=C(\C#N)c2nc3ccccc3[nH]2)c(O)c1 | 3 | 3 | 10 | 2 | 11
19 |  |  | N#Cc1ccc2cc(C#N)c3nc4ccccc4n3c2c1 | 16 | > 50 | 14 | > 50 | 23
20 |  |  | N#C/C(=C\c1ccco1)c1nc2ccccc2[nH]1 | 25 | 28 | > 50 | 17 | > 50
21 |  |  | N#Cc1cc2ccncc2n2c1nc1ccccc12 | 45 | 32 | 30 | 67 | 57
22 |  |  | N#C/C(=C\c1cnc[nH]1)c1nc2ccccc2[nH]1 | 40 | 30 | 70 | 92 | > 100
